One compound from ChEMBL document CHEMBL4354861, “Re-Evaluating the Mechanism of Action of α,β-Unsaturated Carbonyl DUB Inhibitors b-AP15 and VLX1570: A Paradigmatic Example of Unspecific Protein Cross-linking with Michael Acceptor Motif-Containing Drugs” (J Med Chem, 2020) can be followed below.

Calls of active or inactive are those of the source. The rule behind the calls is not given here.

The target of test [1] is Ubiquitin carboxyl-terminal hydrolase 14 (Homo sapiens) (UniProt P54578). In words: Inhibition of USP14 in human HeLa crude cell extracts assessed as induction of formation of high molecular weight complexes with USP14 at 10 uM incubated for 2 hrs in presence of glutathione by immunoblot analysis. It is filed as cell-free. A general note: In western blotting, separated proteins are transferred to a membrane and probed.
Chain of Ubiquitin carboxyl-terminal hydrolase 14 (Homo sapiens) (P54578 whole entry): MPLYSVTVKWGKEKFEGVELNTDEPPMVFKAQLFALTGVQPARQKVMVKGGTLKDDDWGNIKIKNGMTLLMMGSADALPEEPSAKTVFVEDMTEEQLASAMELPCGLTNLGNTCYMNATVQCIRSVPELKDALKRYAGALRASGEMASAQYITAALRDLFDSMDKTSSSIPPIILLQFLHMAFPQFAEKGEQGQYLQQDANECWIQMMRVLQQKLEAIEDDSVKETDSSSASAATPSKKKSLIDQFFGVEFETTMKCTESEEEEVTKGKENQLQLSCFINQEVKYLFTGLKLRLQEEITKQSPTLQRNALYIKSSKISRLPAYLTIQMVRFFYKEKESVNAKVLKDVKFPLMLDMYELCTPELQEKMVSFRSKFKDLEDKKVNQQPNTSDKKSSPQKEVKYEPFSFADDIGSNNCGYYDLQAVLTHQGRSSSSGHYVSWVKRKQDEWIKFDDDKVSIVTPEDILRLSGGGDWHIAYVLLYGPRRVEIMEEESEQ

For test [2], the target named is T1, Ubiquitin carboxyl-terminal hydrolase isozyme L5 (Homo sapiens) (UniProt Q9Y5K5).
T1 sequence (whole entry): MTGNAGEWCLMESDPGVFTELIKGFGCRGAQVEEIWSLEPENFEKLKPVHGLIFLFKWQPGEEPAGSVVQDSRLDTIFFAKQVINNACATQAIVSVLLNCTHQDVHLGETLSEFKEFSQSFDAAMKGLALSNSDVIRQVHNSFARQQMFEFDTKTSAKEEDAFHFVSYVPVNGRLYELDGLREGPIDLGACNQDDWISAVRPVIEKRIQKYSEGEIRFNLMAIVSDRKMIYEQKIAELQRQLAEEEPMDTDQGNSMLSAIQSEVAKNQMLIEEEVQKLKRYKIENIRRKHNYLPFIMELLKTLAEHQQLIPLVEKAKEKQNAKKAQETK
The experiment in a line: Inhibition of UCH-37 in human HeLa crude cell extracts assessed as induction of formation of high molecular weight complexes with […] at 10 uM incubated for 2 hrs by immunoblot analysis. It is filed as cell-free.

The target of test [3] is T1, Ubiquitin carboxyl-terminal hydrolase isozyme L5 (Homo sapiens). In words: Inhibition of UCH-37 in intact human HeLa cells assessed as induction of formation of high molecular weight complexes with USP14 at 10 uM incubated for 2 hrs in presence of glutathione by immunoblot analysis. It is filed as cell-based. A digest of the protocol: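 Intact HeLa cells (DMEM, 10% FBS, about 80% confluent) treated 2 h with vehicle or 10 μM compound, with or without 10 mM DTT or 10 mM GSH. Cells washed in cold PBS and lysed in RIPA with protease and phosphatase inhibitors. High-MW species detected by SDS-PAGE immunoblot; shorter exposures served as loading control.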

Test [4] has as its target Ubiquitin carboxyl-terminal hydrolase 14 (Homo sapiens) (UniProt P54578). In words: Inhibition of USP14 in human HeLa crude cell extracts assessed as induction of formation of high molecular weight complexes with USP14 at 10 uM incubated for 2 hrs by immunoblot analysis. It is filed as cell-free.

With `C=CC(=O)N1C/C(=C\c2ccc([N+](=O)[O-])cc2)C(=O)/C(=C/c2ccc([N+](=O)[O-])cc2)C1`, the inhibition entry in test [1] and in test [3] was “inactive” in each case. Also, the inhibition entry in test [2] and in test [4] was “Active” in each case.
